Published values pooled from the literature.
Protocols differ between the studies behind these lines.

| Compound | target or system | assay | system | conditions | endpoint | result |
| --- | --- | --- | --- | --- | --- | --- |
| Cn1cc2c3c1C(=O)C(NCCc1ccc(O)cc1)=CC3=[N+](C)CC2 | Plasmodium falciparum | parasite growth, SYBR Green | DD2 | blood stage | IC50 | 48.4 nM |
| COCC(=O)N1CCCC(C(=O)NCc2nc(-c3ccccc3)cs2)C1 (racemic) | Plasmodium falciparum | parasite growth, SYBR Green |  | 72 h | EC50 | 150 nM |
| COc1ccc(C(=O)/C=C/c2cn(Cc3cn(-c4ccnc5cc(Cl)ccc45)nn3)c3ccccc23)cc1OC | Plasmodium falciparum | parasite growth, SYBR Green | 3D7 | 5 µM, blood stage | inhibition | -4% |
| O=C1C=C2NCCc3c[nH]c(c32)C1=O | Plasmodium falciparum | parasite growth, SYBR Green | W2 | blood stage | IC50 | 25000 nM |
| CNc1ncc2c(/C=C/C(=O)N3CCC(OC)CC3)nn(CC3CCCCC3)c2n1 | FLO-1 | cell growth or viability, resazurin |  | 5 days | EC50 | 7150 nM |
| O=C1C(NCCc2ccc(O)cc2)=CC2=NCCc3c[nH]c1c32 | Plasmodium falciparum | parasite growth, SYBR Green | DD2 | blood stage | IC50 | 291 nM |
| O=C(/C=C/c1cn(Cc2cn(-c3ccnc4cc(Cl)ccc34)nn2)c2ccccc12)c1ccc(F)cc1 | Plasmodium falciparum | parasite growth, SYBR Green | 3D7 | 10 µM, blood stage | inhibition | 47.1% |
| COC(=O)/C=C/c1nn(CC2CCCC2)c2ncnc(N)c12 | FLO-1 | cell growth or viability, resazurin |  | 5 days | EC50 | > 30000 nM |
| O=C(/C=C/c1cn(Cc2cn(-c3ccnc4cc(Cl)ccc34)nn2)c2ccccc12)c1cccc([N+](=O)[O-])c1 | Plasmodium falciparum | parasite growth, SYBR Green | 3D7 | 10 µM, blood stage | inhibition | 36% |
| Nc1ncnc2c1c(/C=C/C(=O)N1CCC(O)CC1)nn2CC1CCCC1 | FLO-1 | cell growth or viability, resazurin |  | 5 days | EC50 | > 30000 nM |
| O=C(/C=C/c1cn(Cc2cn(-c3ccnc4cc(Cl)ccc34)nn2)c2ccccc12)c1cc(OCc2ccccc2)cc(OCc2ccccc2)c1 | Plasmodium falciparum | parasite growth, SYBR Green | 3D7 | 10 µM, blood stage | inhibition | 49% |
| C=CC(=O)NC1CCN(c2ncc3ncnc(Nc4ccc(Oc5ccc6c(c5)ncn6C)c(C)c4)c3n2)CC1 | SW900 | cell growth or viability |  |  | EC50 | 46.3 nM |
| O=C(NO)c1ccc(CNc2nc3cccc(-c4ccc5c(c4)OCO5)n3n2)cc1 | NCI-H460 | cell growth or viability, SRB |  |  | GI50 | 680 nM |
| COc1cccc(C(=O)/C=C/c2cn(Cc3cn(-c4ccnc5cc(Cl)ccc45)nn3)c3ccccc23)c1 | Plasmodium falciparum | parasite growth, SYBR Green | 3D7 | 5 µM, blood stage | inhibition | 2.88% |
| CNc1ncc2c(/C=C/C(=O)N3CCC(O)CC3)nn(CC3CCCC3)c2n1 | FLO-1 | cell growth or viability, resazurin |  | 5 days | EC50 | > 30000 nM |
